CAL PDZ FP-1 – inhibitors of human CAL PDZ peptide binding; Q9HD26; purified CAL PDZ, TMR-peptide fluorescence polarization, 1 h; inhibition, % at 24.9 µM; 300,000 compounds, 0.92% hits; AID 602252;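 active = mean inhibition of at least 30% with at least half of replicates also reaching 30%; inconclusive = no clear call, values can overlap the other calls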;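 note: 0% = DMSO neutral control and 100% = excess unlabeled competitor peptide PRC23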
CDK5 inh – blocks human CDK5/p35 kinase activity. Q00535+Q15078. Recombinant CDK5/p35, ADP-Glo luminescence, 60 min. inhibition, % at 10 µM. 330,000 compounds, 0.01% hits. AID 488839;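 active = highest replicate inhibition of at least 50% and at least 75% of replicates reaching 50%; inconclusive = only one of the two criteria met; inactive = both criteria failed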;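 note: plate controls were DMSO neutral control for no effect and GW8510 at 10 µM for full effect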
S100A4 inh HTS – S100A4-myosin IIA interaction inhibition | inhibition, % at 10.7 µM | S100A4/TAMRA-MyoIIA peptide fluorescence polarization | AID 652163 | 360,000 compounds, 0.14% hits | P26447;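 active = mean inhibition of at least 70% across replicates, with every replicate also reaching that level; inconclusive = mean inhibition reaches 70% but some replicates fall short; inactive = mean inhibition below 70%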
Target sequence (P26447 whole entry, looked up): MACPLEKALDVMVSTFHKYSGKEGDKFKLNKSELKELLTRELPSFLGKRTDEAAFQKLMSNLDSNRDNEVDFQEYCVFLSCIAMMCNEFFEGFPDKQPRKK
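incubation = readout 5 min after mixing, signal stable up to 60 min | system = S100A4 monomer protein | buffer or medium = HEPES pH 7.2 with CaCl2, KCl, NaCl, DTT, Triton | benchmarks = neutral control DMSO, positive control TFP | also added = fluorescent myosin IIA peptide, 5 nM | compound dosing = one concentration per compound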
Statin myotox sup – suppressors of simvastatin-induced myotoxicity in C2C12 myotubes | AID 602340 | rescue of ATP level, % at 7.49 µM | ATP luminescence, 48 h; scaled: DMSO 0, geranylgeraniol control 100 | 330,000 compounds, 0.78% hits;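 active = mean ATP rescue above about 67%, or every replicate alone reaching that limit, limit read from the data, passing the limit was not always enough; inconclusive = no clear call, values can overlap the other calls; inactive = mean under the limit and some replicate under it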;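 note: myotubes were challenged with 10 µM simvastatin during compound exposure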
CAL PDZ FP-2 – human CAL PDZ-peptide interaction inhibition; inhibition, % at 20 µM; 330,000 compounds, 0.02% hits; Q9HD26; AID 504414; purified CAL PDZ, TMR-peptide fluorescence polarization, 1 h;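 active = highest replicate inhibition of at least 40%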;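 note: plate controls were DMSO neutral control wells for no effect and unlabeled competitor peptide control wells for full effect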
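material = purified tagged CAL PDZ domain construct (CerCALP) | compound dosing = 20 µM, one dose | times = 1 h at RT | measured by = fluorescence polarization from S- and P-plane intensities, G-factor corrected | read-out = inhibition from polarization loss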
dFosB act-1 – mouse delta FosB homodimer activation. P13346. purified delta FosB, TAMRA-CDK5 oligo fluorescence polarization; percent of positive-control signal above neutral wells. activation, % at 25 µM. 340,000 compounds, 0.99% hits;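 active = mean activation above about 17%, with every replicate also reaching it, limit read from the data, passing the limit was not always enough; inconclusive = only one of the two conditions met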
Target sequence (P13346 whole entry, looked up): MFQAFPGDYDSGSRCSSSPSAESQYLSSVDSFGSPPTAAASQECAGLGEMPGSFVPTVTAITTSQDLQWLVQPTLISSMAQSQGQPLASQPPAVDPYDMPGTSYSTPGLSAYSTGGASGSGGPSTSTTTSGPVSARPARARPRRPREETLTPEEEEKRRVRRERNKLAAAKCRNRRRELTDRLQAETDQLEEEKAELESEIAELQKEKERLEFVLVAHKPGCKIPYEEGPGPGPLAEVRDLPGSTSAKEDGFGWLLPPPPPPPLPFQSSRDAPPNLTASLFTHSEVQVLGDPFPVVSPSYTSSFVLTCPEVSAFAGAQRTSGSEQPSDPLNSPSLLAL
dFosB act-2 – activators of mouse delta FosB homodimer DNA binding; shares compounds with dFosB act-1; purified delta FosB, TAMRA-CDK5 oligo fluorescence polarization; normalised: neutral wells 0, positive control 100; activation, % at 24.9 µM; 2,400 tested, under 10 active;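 active = highest replicate activation at or above 34% and every replicate reaching that threshold; inconclusive = meets only one of the two criteria; inactive = meets neither criterion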;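 note: higher polarization means more probe DNA bound by delta FosB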
An asterisk follows results filed as active. The list is not random: actives were taken first. Their share in the collection is about 2%.

What do the screens show for `Oc1oc(-c2ccccc2Br)nc1C=Nc1ccc(Br)cn1`?
CAL PDZ FP-1: -1.5; CDK5 inh: 2.4; S100A4 inh HTS: -0.7; Statin myotox sup: 2.8; CAL PDZ FP-2: -2.8; dFosB act-1: 47.1*; dFosB act-2: -2.0

Results for CC(C)/C=C1\CC/C(=C\c2ccc(N(C)C)cc2)C1=O ?
CAL PDZ FP-1: -5.8; CDK5 inh: 0.6; S100A4 inh HTS: -32.8; CAL PDZ FP-2: -1.1; dFosB act-1: -0.3

What do the screens show for `O=C(COC(=O)c1cccnc1Nc1cccc(C(F)(F)F)c1)NCc1ccc2c(c1)OCO2`?
CAL PDZ FP-1: -7.6; CDK5 inh: 0.0; Statin myotox sup: -12.1; CAL PDZ FP-2: -2.6; dFosB act-1: 19.1*; dFosB act-2: 3.1

How did CN1C(=O)c2cc(NC(=O)Cc3cccs3)ccc2OC[C@H]2O[C@@H](CC(=O)NCc3ccc(-c4ccccc4)cc3)CC[C@@H]21 do in these assays?
S100A4 inh HTS: 0.3; Statin myotox sup: 45.4

How did CCN(CC)S(=O)(=O)c1cccc(C(=O)Nc2nc3cc4c(cc3s2)OCCO4)c1 do in these assays?
CAL PDZ FP-1: -2.8; CDK5 inh: -0.5; S100A4 inh HTS: 3.9; Statin myotox sup: 2.1; CAL PDZ FP-2: -3.2; dFosB act-1: 23.3*; dFosB act-2: -5.9

What do the screens show for `CCOC(=O)c1oc2cc(O)ccc2c(=O)c1-c1ccccc1OC`?
CAL PDZ FP-1: -4.1; CDK5 inh: 0.7; Statin myotox sup: -2.7; CAL PDZ FP-2: -0.9; dFosB act-1: -2.2

How did O=C1c2nc3cc(-c4ccco4)[nH]n3c(=O)c2CN1Cc1ccccc1 do in these assays?
S100A4 inh HTS: -4.3

Results for O=C(Nc1ccc(Cl)cc1)Nc1nc(-c2sccc2Br)cs1 ?
CAL PDZ FP-1: -2.3; CDK5 inh: 0.7; CAL PDZ FP-2: -1.7; dFosB act-1: 27.1*; dFosB act-2: 3.0

Results for Cc1ccc(NS(=O)(=O)c2ccc3[nH]c(=O)c(=O)[nH]c3c2)cc1Cl ?
CAL PDZ FP-1: -5.9; CDK5 inh: 0.5; S100A4 inh HTS: -3.8; CAL PDZ FP-2: -4.1; dFosB act-1: -3.6

What do the screens show for `Clc1ccc2c(N/N=C/c3cccnc3)ccnc2c1`?
CAL PDZ FP-1: 1.2; CDK5 inh: -7.0; S100A4 inh HTS: 4.0; Statin myotox sup: 13.3; CAL PDZ FP-2: -6.3; dFosB act-1: -27.2

How did CCN1CCC[C@H]1CNC(=O)c1c(O)c(Cl)cc(Cl)c1OC do in these assays?
CAL PDZ FP-1: -2.6; CDK5 inh: 0.1; S100A4 inh HTS: -12.5; Statin myotox sup: -3.6; CAL PDZ FP-2: -0.4; dFosB act-1: -4.0

What do the screens show for `CCOc1cc2[nH]c(=O)n(Cc3ccc(C(=O)NCCCN4CCC(C)CC4)cc3)c(=O)c2cc1OCC`?
CAL PDZ FP-1: -9.1; CDK5 inh: 2.6; S100A4 inh HTS: -5.2; Statin myotox sup: -10.2; CAL PDZ FP-2: -5.0; dFosB act-1: 25.9*; dFosB act-2: 4.1

What do the screens show for `O=C(N/N=C/c1ccco1)c1cccc(NC(=O)c2ccccc2Cl)c1`?
CAL PDZ FP-1: -5.8; CDK5 inh: 2.3; S100A4 inh HTS: 4.1; Statin myotox sup: 4.2; CAL PDZ FP-2: -3.5; dFosB act-1: -4.4

How did CCOc1ccc(CCN2C(=S)N([C@@H](CC(C)C)CN3CCCC3CN3C(=S)NC[C@@H]3Cc3ccc(O)cc3)C[C@@H]2Cc2ccccc2)cc1 (stereo not given in full) do in these assays?
CAL PDZ FP-1: -1.5; CDK5 inh: -7.4; S100A4 inh HTS: -3.0; Statin myotox sup: 0.4; CAL PDZ FP-2: 0.5; dFosB act-1: 65.2*; dFosB act-2: 3.8

What do the screens show for `O=C(CCc1ccccc1)NNC(=O)Nc1ccc(Br)cc1`?
CAL PDZ FP-1: 0.7; CDK5 inh: -1.1; S100A4 inh HTS: 0.7; Statin myotox sup: -2.1; CAL PDZ FP-2: 0.1; dFosB act-1: -4.5

Results for O=C(Nc1ccccc1F)N1C[C@H]2[C@@H](c3ccccc31)[C@H](CO)N2C(=O)C1CCCCC1 ?
S100A4 inh HTS: 1.1; Statin myotox sup: 10.1

How did CC(=O)NCc1ccc(S(=O)(=O)N2CCN(S(=O)(=O)c3ccc4ccccc4c3)CC2)cc1 do in these assays?
CAL PDZ FP-1: -1.2; CDK5 inh: 2.2; S100A4 inh HTS: -4.9; Statin myotox sup: -112.7; CAL PDZ FP-2: -1.5; dFosB act-1: 48.6*; dFosB act-2: 2.9

What do the screens show for `CC(=O)C1=C(O)C(=O)N(c2ccc(Br)cc2)C1c1ccc(Cl)cc1` (stereo not given)?
CAL PDZ FP-1: -3.7; CDK5 inh: 0.4; S100A4 inh HTS: 1.3; Statin myotox sup: 10.2; CAL PDZ FP-2: -0.8; dFosB act-1: -7.7

Results for CCOc1ccc(NC(=O)NNC(=O)c2cc3ccccc3cc2O)cc1 ?
CAL PDZ FP-1: -0.3; CDK5 inh: 1.1; S100A4 inh HTS: 2.8; Statin myotox sup: 2.5; CAL PDZ FP-2: -0.7; dFosB act-1: 38.8*; dFosB act-2: 0.3

How did CCCCn1c(CN2C(=O)c3ccccc3C2=O)nc2ccccc2c1=O do in these assays?
CAL PDZ FP-1: 0.3; CDK5 inh: 2.2; Statin myotox sup: 15.0; CAL PDZ FP-2: 0.1; dFosB act-1: 29.6*; dFosB act-2: 0.0

How did N#C[C@H]1[C@H](c2ccc(C#CC3(O)CCCC3)cc2)[C@H](CO)N1C(=O)C1CCC1 do in these assays?
S100A4 inh HTS: -1.7; Statin myotox sup: -1.5

What do the screens show for `CCOC(=O)c1c(C)[nH]c(C(=O)OCC(=O)Nc2cc(C)ccc2OC)c1C`?
CAL PDZ FP-1: -2.4; CDK5 inh: -0.1; Statin myotox sup: -4.3; dFosB act-1: 23.2*; dFosB act-2: -0.3

Results for C=CCOC(=O)C1=C(C)NC(C)=C(C(=O)OCC=C)C1c1ccc(C)o1 ?
CAL PDZ FP-1: -5.7; CDK5 inh: -0.4; S100A4 inh HTS: -5.4; Statin myotox sup: 11.8; CAL PDZ FP-2: -0.1; dFosB act-1: -8.7

How did CC(C)CNC(=O)C(=O)NC1CCCC1 do in these assays?
CAL PDZ FP-1: -2.1; CDK5 inh: -0.9; Statin myotox sup: 23.9; CAL PDZ FP-2: -5.0; dFosB act-1: -2.9

Screening results as filed in PubChem BioAssay.
